Compound activity deposited in PubChem by Broad Institute.
XiGFP reactiv = activators of inactive X chromosome reactivation, primary screen, imaging, XiGFP fibroblasts, GFP high-content imaging, set 2; XiGFP mouse fibroblasts, % GFP-positive cells imaging, 3 d; cells co-treated with 5-aza-dC sensitizer; scaled so ellipticine positive control = 100%; activation, % at 7.58 µM; 360,000 compounds, 0.055% hits; AID 743238, 2013;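 active means mean normalized replicate activation at least 10% and every replicate at or above 10%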;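 further: 0% = median of on-plate neutral control wells and 100% = ellipticine 6 µM median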
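Assay system: SV40-immortalized XiGFP fibroblast cells, line 68-5-11; buffer or medium: DMEM plus 5-aza-dC sensitizer; compound: one concentration, pinned; timing: compounds 3 days, fix/stain 15 min at room temperature; benchmarks: positive control ellipticine, 6 µM final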
PAX8 inh HTS = inhibitors of PAX8-driven TPO luciferase reporter, primary screen, RMG-I cells, single concentration. SteadyGlo, 24 h. AID 652154, 2013. 360,000 compounds, 1.2% hits. inhibition, % at 12.6 µM;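 active means mean replicate inhibition at least 60% with every replicate also reaching 60%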;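 further: luciferase light reporting Pax8 driven TPO promoter activity; plate controls were median of neutral control wells for no effect and mitoxantrone controls for full effect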
GSIS activator = GLuc luminescence reporter in INS-1E cells, primary screen for activators of glucose-dependent secretion of insulin | INS-1E GLuc reporter insulin secretion, 2-3 h | AID 743287, 2014 | activation, % at 16.6 µM | 370,000 compounds, 0.61% hits;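 active means lowest replicate activation of at least 40%, so every replicate reaches that level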;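 further: 0% = median of neutral control wells and 100% = median of IBMX positive control wells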
EWS-Fli block = EWS/Fli-driven NR0B1 reporter inhibitors, primary screen, A673 cells, NR0B1 luciferase, luminescence, MLPCN library | AID 651661, 2012 | 350,000 compounds, 0.67% hits | viability-normalised | inhibition, % at 12.6 µM;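 active means mean inhibition of at least 50% after viability correction, with every replicate also passing that limit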;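 further: firefly luciferase signal divided by Alamar Blue viability fluorescence both relative to DMSO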
PGC1a acetyl inh = inhibitors of PGC1a acetylation signal, primary screen, cell-based, U2OS, AlphaScreen, inhibitor mode; 350,000 compounds, 0.17% hits; inhibition, % at 15.6 µM; AlphaScreen anti-acetyl-lysine; with virally co-expressed GCN5 acetyltransferase;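 active means every replicate shows inhibition of at least 40%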;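 further: 0% = neutral control wells and 100% = positive control wells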
AF4-AF9 inh = inhibitors of AF4 peptide binding to AF9, primary screen, biochemical, AlphaScreen, biotin-AF4 peptide, FLAG-AF9, single point; 350,000 compounds, 0.47% hits; Protein AF-9 (Homo sapiens), P42568; inhibition, % at 10 µM;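 active means every replicate reaching a set inhibition limit, whatever the replicate mean, cut at about 25% in these data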;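 further: 0% = plate neutral control median and 100% = total signal loss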
Target sequence (P42568 whole entry, looked up): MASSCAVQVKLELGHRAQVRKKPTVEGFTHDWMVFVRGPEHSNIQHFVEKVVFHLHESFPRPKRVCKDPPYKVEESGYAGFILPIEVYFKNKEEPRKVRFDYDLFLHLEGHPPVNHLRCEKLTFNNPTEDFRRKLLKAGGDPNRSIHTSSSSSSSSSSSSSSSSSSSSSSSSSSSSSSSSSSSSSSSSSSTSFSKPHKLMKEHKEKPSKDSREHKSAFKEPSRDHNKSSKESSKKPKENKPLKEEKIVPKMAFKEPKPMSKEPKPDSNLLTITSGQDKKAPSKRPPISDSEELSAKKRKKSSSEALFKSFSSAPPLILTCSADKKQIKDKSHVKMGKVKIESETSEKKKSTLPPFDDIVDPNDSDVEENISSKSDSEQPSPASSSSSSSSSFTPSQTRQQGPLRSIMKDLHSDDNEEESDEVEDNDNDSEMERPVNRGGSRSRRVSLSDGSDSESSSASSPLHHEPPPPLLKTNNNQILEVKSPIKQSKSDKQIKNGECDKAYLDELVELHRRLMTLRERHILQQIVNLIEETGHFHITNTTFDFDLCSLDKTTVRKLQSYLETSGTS
Numbers without * were called inactive; ? = inconclusive; . = not tested or not shown. The list is not random: actives were taken first. Their share in the collection is about 2.1%.

SMILES	XiGFP reactiv	PAX8 inh HTS	GSIS activator	EWS-Fli block	PGC1a acetyl inh	AF4-AF9 inh
O=C(C[C@H]1CC[C@H]2[C@@H](COC[C@H](O)CN2C(=O)Nc2ccc(C(F)(F)F)cc2)O1)NC1Cc2ccccc2C1	0	74*	-14	10	16	-1
CN1CCN(NC(=O)c2cccc(S(=O)(=O)N3CCCCCC3)c2)CC1	0	5	58*	-3	-2	-7
C[C@H](CO)N1C[C@H](C)[C@H](CN(C)Cc2ccc3c(c2)OCO3)OCCCC[C@H](C)Oc2ccc(NC(=O)Nc3ccc4c(c3)OCO4)cc2C1=O	1	22	-27	-1	-19	20
Cn1c(=NC(=O)c2ccccc2[N+](=O)[O-])sc2cc(S(C)(=O)=O)ccc21	0	-63	87*	.	4	.
CCNC(=O)c1cc2c(c(-c3cccc(-c4ccncc4)c3)n1)[C@H](CCO)N(S(=O)(=O)CC)C2	1	.	10	55*	1	2
O=c1c2ccccc2nc(-c2ccco2)n1/N=C/c1ccccc1O	.	.	69*	.	2	.
Cc1cccc(N2CCN(C(=O)c3c(-c4ccccc4Cl)noc3C)CC2)c1C	1	34	-8	53*	.	1
O=C(C[C@H]1CC[C@H]2[C@@H](COC[C@H](O)CN2Cc2cccc(C(F)(F)F)c2)O1)NCc1ccc(Cl)cc1	0	70*	-9	-6	-7	4
Cc1ccc(C(=O)Nc2ccc(C(=O)/C=C/c3cccs3)cc2)cc1	.	-128	32	.	-3	.
COc1ccc(S(=O)(=O)Nc2ccc3c(c2)C(=O)N([C@@H](C)CO)C[C@@H](C)[C@@H](CN(C)S(C)(=O)=O)OCCCC[C@@H](C)O3)cc1	0	8	1	-13	-2	-1
COc1cc(NC(=O)c2cccc([N+](=O)[O-])c2)ccc1NC(=O)c1ccco1	0	9	1	1	.	-1
Cc1noc(C)c1S(=O)(=O)Nc1cccc2c1O[C@H](CN(C)C(=O)Nc1ccccc1)[C@H](C)CN([C@@H](C)CO)C2=O	-1	-22	-8	0	5	-1
Cc1ccc2nc(NNC(=O)c3ccc(S(=O)(=O)N4CCc5ccccc5C4)cc3)sc2c1	0	90*	.	26	6	0
COc1cc(CNC(C)(C)CO)cc(Br)c1OCc1ccc(Cl)cc1Cl	0	13	176*	13	.	13
Cc1ccc(S(=O)(=O)Nc2ccc3c(c2)CC(=O)N([C@@H](C)CO)C[C@@H](C)[C@H](CN(C)Cc2ccc(C(F)(F)F)cc2)O3)cc1	0	63*	0	33	-2	.
COc1cccc(C(=O)NNC(=O)c2cccnc2)c1	0	-28	7	-2	-29	-5
CC(Nc1ccc(S(=O)(=O)N2CCN(C)CC2)cc1[N+](=O)[O-])c1ccccc1 (centres undefined)	0	-14	17	0	16	18
O=C(COc1ccccc1-c1ccccc1)N/N=C/c1ccc2ccccc2c1	0	93*	13	40	.	-4
COc1cc2c(c(OC)c1OC)-c1ccc(OC)c(=O)cc1C(N)CC2 (centres undefined)	2	76*	-10	56*	3	-2
COc1ccc(S(=O)(=O)Nc2ccc3c(c2)C(=O)N([C@H](C)CO)C[C@@H](C)[C@H](CN(C)S(=O)(=O)c2ccc(Cl)cc2)OCCCC[C@H](C)O3)cc1	0	83*	5	17	5	0
COC(=O)C1=CN(c2ccc(N3CCOCC3)cc2)C(N)=C(C#N)C1c1ccccc1 (centres undefined)	0	-16	-4	-8	.	.
O=C1c2ccccc2-c2cccc(C(=O)N3CCCCC3)c21	0	9	2	5	.	.
C=CCn1c(C)cc(C(=O)Cn2ncc(Cl)c(Cl)c2=O)c1C	2	30	.	55*	?	-6
C[C@@H]1CN([C@@H](C)CO)C(=O)c2cccc(NS(=O)(=O)c3ccccc3)c2O[C@H]1CN(C)Cc1ccc(C(F)(F)F)cc1	0	-2	-28	4	-4	3
C[C@@H]1CN([C@H](C)CO)C(=O)c2cc(NS(=O)(=O)c3ccc(F)cc3)ccc2O[C@@H](C)CCCCO[C@H]1CN(C)S(=O)(=O)c1cccs1	0	51	-10	4	6	-4
SMILES	XiGFP reactiv	PAX8 inh HTS	GSIS activator	EWS-Fli block	PGC1a acetyl inh	AF4-AF9 inh
CO[C@H]1CN(C)C(=O)c2ccc(NC(C)=O)cc2OC[C@H](C)N(C(=O)CC2CC2)C[C@H]1C	0	-2	8	5	5	-2
C[C@H](CO)N1C[C@H](C)[C@H](CN(C)Cc2ccc3c(c2)OCO3)Oc2ccc(NC(=O)Nc3cccc4ccccc34)cc2CC1=O	-1	-4	-22	-6	-2	1
CCN(CC)S(=O)(=O)c1ccc(N2CCOCC2)c(NC(=O)c2cc(-c3ccccn3)nc3ccccc23)c1	0	78*	1	14	.	0
C[C@@H]1CCCCO[C@@H](CN(C)Cc2ccc(C(F)(F)F)cc2)[C@H](C)CN([C@H](C)CO)C(=O)c2cc(NS(=O)(=O)c3ccccc3)ccc2O1	0	92*	-24	13	-5	8
COc1ccc(CCNC(=O)C(C)Sc2ccccc2)cc1OC (centres undefined)	.	.	.	.	-9	.
O=C(Nc1nc(-c2ccccn2)cs1)c1cc(Cl)ccc1[N+](=O)[O-]	0	80*	-4	-3	.	6
COc1ccccc1S(=O)(=O)N(C)C[C@H]1Oc2cc(C#CCC(C)C)ccc2S(=O)(=O)N([C@H](C)CO)C[C@@H]1C	0	.	12	19	-8	2
O=C(Nc1cccc(F)c1)N1CCCCN2[C@H](C1)[C@H](c1ccc(-c3ccncc3)cc1)[C@@H]2CO	0	-14	-2	-4	-3	-3
CC(=O)Oc1ccc(-c2csnn2)cc1	.	.	.	.	95*	.
